Experimental data: the RNAGym collection of RNA variant scans (doi:10.1126/science.aae0568)
This sample holds only a part of the variants without activity.

B1: tRNA (parent)
chain: GUUCCGUUGGCGUAAUGGUAACGCGUCUCCCUCCUAAGGAGAAGACUGCGGGUUCGAGUCCCGUACGGAACG

Variants of: B1
Experiment: yeast fitness relative to wild type (ratio to wild type); higher = fitter; tRNA-Arg(CCU), competitive growth, 37 C, YPD
Procedure, shortened: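 A pool of Saccharomyces cerevisiae strains, each with a tRNA-Arg(CCU) gene variant at the native genomic locus, was competed in YPD at 37°C for 24 hours across six parallel replicates. The variants had been chemically synthesised at a 3% per-site mutation rate over 69 sites, and gene amplicons before and after competition were read by 100-nucleotide paired-end sequencing. Darwinian fitness relative to wild type rested on changes in genotype frequencies. Genotypes required ≥ 100 starting reads, and estimates < 0.5 were set to 0.5.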

U7A U19A A20C A40G and U7C C30U G39C U64C cannot be ordered by yeast fitness: at most 0.5 for the first, at most 0.5 for the second.

Compared with U7C G18A C31A, U7A G52C is higher in yeast fitness: 0.541 for the first, 0.55 for the second.

First: U7C A20U
Second: U7C A20G
The yeast fitness of the first is lower: 0.722 for the first, 0.819 for the second.

U7C C30G U32C A40C C62U G67A and U7C C11G C30G C33A A57C C61A cannot be ordered by yeast fitness: at most 0.5 for the first, at most 0.5 for the second.

Compared with U7C C30U C34A A57U C66A, U7C C30G G39A G41U G51C G52A is lower in yeast fitness: 0.555 for the first, at most 0.5 for the second.

Compared with U7C G9C G41A, U7A U19A is higher in yeast fitness: at most 0.5 for the first, 0.752 for the second.

Compared with U7C G58A, U7C C24U A70G is lower in yeast fitness: 1.06 for the first, 0.666 for the second.

U7A U8A G67C and U7C C34G A45G C60U A69U cannot be ordered by yeast fitness: at most 0.5 for the first, at most 0.5 for the second.

Compared with U7C C31G C34U A57U, U7A U64A is higher in yeast fitness: at most 0.5 for the first, 0.837 for the second.

U7A U16C G17A C29U C31A C66G G67U and U7A U19G U26C C29G cannot be ordered by yeast fitness: at most 0.5 for the first, at most 0.5 for the second.

U7C A21U C22A C49U G50C A69U and U7C C24A C55A C62U A65C cannot be ordered by yeast fitness: at most 0.5 for the first, at most 0.5 for the second.

Compared with U7C A15G G17A, U7A G41C is higher in yeast fitness: at most 0.5 for the first, 0.684 for the second.

Compared with U7A U8A U35C C62A, U7C C34A U59A is lower in yeast fitness: 0.537 for the first, at most 0.5 for the second.

Compared with U7C G44A, U7C A43G A65C is lower in yeast fitness: 0.807 for the first, 0.591 for the second.

Compared with U7A U8G C30G G63A, U7C C27G C33G G44A is higher in yeast fitness: at most 0.5 for the first, 0.75 for the second.

First: U7C G9A A20U A36G C55G
Second: U7A U47C A69C
The yeast fitness of the first is lower: at most 0.5 for the first, 0.601 for the second.

Going from U7C A21U C55A to U7C C11G U13G C30U A70C, the yeast fitness falls from 0.586 to at most 0.5.

Going from U7C C33G A37U A40C A69U to U7C G9A A14C C33G G50C C60G U64A, the yeast fitness rises from 0.533 to 0.618.

Going from U7C C49U U54C to U7C G18C A37G G51C, the yeast fitness rises from 0.508 to 0.697.

Compared with U7C G12A C24U C49A, U7C C31U A57U is higher in yeast fitness: at most 0.5 for the first, 0.539 for the second.

Going from U7C A45U U54C to U7C G12A C31U U47C, the yeast fitness falls from 0.557 to at most 0.5.

U7C C33G A36G C49A G68C and U7C C22U A43U cannot be ordered by yeast fitness: at most 0.5 for the first, at most 0.5 for the second.

First: U7A G51A
Second: U7A G51C
The yeast fitness of the first is higher: 0.652 for the first, 0.553 for the second.

Compared with U7C A37U G39C A43U C55G, U7C C22U U53A is higher in yeast fitness: at most 0.5 for the first, 0.71 for the second.

Going from U7A G50U to U7A G50C, the yeast fitness falls from 0.69 to 0.684.

Compared with U7C C27U C60A, U7A U19A U32C is higher in yeast fitness: at most 0.5 for the first, 0.829 for the second.

Going from U7C C34A to U7C G56U A65U G68C, the yeast fitness falls from 0.764 to at most 0.5.

Going from U7C A21G C33G C60U to U7C A43C C55U, the yeast fitness rises from at most 0.5 to 0.543.

First: U7C A15C G38A A45G G52A C61G
Second: U7C C27A G51C C60U A69C
The yeast fitness of the first is higher: 0.558 for the first, at most 0.5 for the second.

Compared with U7C C31U C46U, U7C G18A C31A U59A is lower in yeast fitness: 0.532 for the first, at most 0.5 for the second.

Going from U7C C22G to U7C C11A C33A A36C G63C C66G, the yeast fitness falls from 0.842 to at most 0.5.

Compared with U7C A15G, U7C C31U U47C is lower in yeast fitness: 0.793 for the first, at most 0.5 for the second.

Going from U7C G10C C46U to U7A U54C, the yeast fitness rises from 0.523 to 0.734.

U7A G41C G63C A65U and U7C A20G C31U A43G U59A cannot be ordered by yeast fitness: at most 0.5 for the first, at most 0.5 for the second.

First: U7C C49G A69C
Second: U7A U13A A69C
The yeast fitness of the first is higher: 0.58 for the first, at most 0.5 for the second.

U7C A42C U53A and U7C A15G A20U C24G U35C A36C C61A cannot be ordered by yeast fitness: at most 0.5 for the first, at most 0.5 for the second.

Compared with U7A U19A C49U G56C G63C, U7C G41A A42C G50C C66U is higher in yeast fitness: at most 0.5 for the first, 0.548 for the second.

First: U7C A15C A40G U53G
Second: U7C G12A U13C U26C C61U G63A
The yeast fitness of the first is lower: at most 0.5 for the first, 0.596 for the second.

Going from U7C C29G C49U U64A G68A to U7C A15U C49U C62U, the yeast fitness rises from at most 0.5 to 0.673.

Compared with U7C G51C A57G, U7C G44A C46U A69C is higher in yeast fitness: at most 0.5 for the first, 0.698 for the second.

First: U7C G10C C61G C62U
Second: U7A U26C A69U
The yeast fitness of the first is lower: at most 0.5 for the first, 0.574 for the second.

U7A U8G C34A G58C C62A A69C and U7C A14U C24G C30U A43G cannot be ordered by yeast fitness: at most 0.5 for the first, at most 0.5 for the second.

U7C C55A G67A and U7C C27U G48A C55A G63A cannot be ordered by yeast fitness: at most 0.5 for the first, at most 0.5 for the second.

U7C C11G C24U G48A C66U A70C and U7A U8A G25A C62G cannot be ordered by yeast fitness: at most 0.5 for the first, at most 0.5 for the second.

Going from U7C C62G A69U to U7C A21C C34U C49U A69U, the yeast fitness falls from 0.565 to at most 0.5.

U7C G39C C46U C49U G56A G68C and U7C G18A G50A U64A cannot be ordered by yeast fitness: at most 0.5 for the first, at most 0.5 for the second.

First: U7A U28G C30A G52A A69U
Second: U7C C24A C29G
The yeast fitness of the first is higher: 0.607 for the first, 0.594 for the second.

Compared with U7C C11U C31U C33G C49A G51A, U7C G25C U47C is higher in yeast fitness: at most 0.5 for the first, 0.622 for the second.

U7A U8G C30G and U7C C29G U47C U53G cannot be ordered by yeast fitness: at most 0.5 for the first, at most 0.5 for the second.

U7A U13A C46G C66U and U7C C24A G68A cannot be ordered by yeast fitness: at most 0.5 for the first, at most 0.5 for the second.

First: U7A U13A G23A
Second: U7C G41A A42C G50C A69C
The yeast fitness of the first is lower: at most 0.5 for the first, 0.527 for the second.

Compared with U7C A14G G23A G25A A36U A43U, U7A U32A A42U C60A is higher in yeast fitness: at most 0.5 for the first, 0.619 for the second.

U7A U28A A69C and U7C G9C U28C G41A cannot be ordered by yeast fitness: at most 0.5 for the first, at most 0.5 for the second.

First: U7C A14C A21C C46A
Second: U7A U8G C30G A70U
The yeast fitness of the first is lower: at most 0.5 for the first, 0.518 for the second.

U7C C29U U47A C62G and U7C C33U G39C G58A cannot be ordered by yeast fitness: at most 0.5 for the first, at most 0.5 for the second.

Going from U7C A40U to U7C A40G, the yeast fitness rises from 0.793 to 0.822.

First: U7A G41C U54A C62U A70U
Second: U7C A14G G17A
The yeast fitness of the first is lower: at most 0.5 for the first, 0.531 for the second.

First: U7C G50A
Second: U7A U16C G17A C29U C31A
The yeast fitness of the first is higher: 0.684 for the first, at most 0.5 for the second.

Going from U7C A21C to U7C A21U, the yeast fitness rises from 0.606 to 0.769.

First: U7C C31A U35G A42G
Second: U7C G18C G38C C62A
The yeast fitness of the first is higher: 0.591 for the first, at most 0.5 for the second.

U7A G56C C66U and U7C C33U G58A C66A cannot be ordered by yeast fitness: at most 0.5 for the first, at most 0.5 for the second.

U7C C29G G39A and U7C C11U G39C A45U cannot be ordered by yeast fitness: at most 0.5 for the first, at most 0.5 for the second.

U7C C30A A42C C60U A69G and U7A U35C G41C A70U cannot be ordered by yeast fitness: at most 0.5 for the first, at most 0.5 for the second.

U7C G10C C49U A65G and U7A U8G A14G A36U A43U cannot be ordered by yeast fitness: at most 0.5 for the first, at most 0.5 for the second.

First: U7A G39C C55A
Second: U7A U8A U35C
The yeast fitness of the first is higher: 0.723 for the first, 0.601 for the second.

Compared with U7A U28C C62G, U7A U8C C61U is higher in yeast fitness: at most 0.5 for the first, 0.604 for the second.

U7C G12A C24U and U7A U13A C49A cannot be ordered by yeast fitness: at most 0.5 for the first, at most 0.5 for the second.

Going from U7C G38C C49A A70C to U7A U47C, the yeast fitness rises from at most 0.5 to 0.785.

First: U7C C29G A40U
Second: U7C C61U U64A A69G
The yeast fitness of the first is higher: 0.665 for the first, 0.535 for the second.

U7C C11U U32C G39C G67C and U7C C29G G58C G67C cannot be ordered by yeast fitness: at most 0.5 for the first, at most 0.5 for the second.

First: U7C G10C C46U G63C
Second: U7C G25C
The yeast fitness of the first is lower: at most 0.5 for the first, 0.822 for the second.

Compared with U7C G25A, U7C A57G is lower in yeast fitness: 1.04 for the first, 0.842 for the second.

First: U7C A57C
Second: U7C C34U A70G
The yeast fitness of the first is higher: 0.612 for the first, at most 0.5 for the second.

Compared with U7C C30G A40U A70U, U7A G48A is higher in yeast fitness: at most 0.5 for the first, 0.99 for the second.

First: U7A U32C C33G
Second: U7C C30G
The yeast fitness of the first is lower: at most 0.5 for the first, 0.579 for the second.

First: U7C C30A
Second: U7C A20G C30A
The yeast fitness of the first is higher: 0.794 for the first, at most 0.5 for the second.

Compared with U7C A36G A45U, U7C G12A U13C U26C C60U is lower in yeast fitness: 0.569 for the first, at most 0.5 for the second.

Compared with U7C C24U, U7C C61G C62U is lower in yeast fitness: 0.855 for the first, at most 0.5 for the second.

First: U7C G12A U13C U26C
Second: U7C C30U G39C U54C U64C
The yeast fitness of the first is higher: 0.565 for the first, at most 0.5 for the second.

First: U7C A65U
Second: U7A U13G G41A
The yeast fitness of the first is higher: 0.849 for the first, at most 0.5 for the second.

U7C C30U G39C and U7A G48A U59C C61A G63A cannot be ordered by yeast fitness: at most 0.5 for the first, at most 0.5 for the second.

Compared with U7C C11U A37C C60A, U7C A42U is higher in yeast fitness: at most 0.5 for the first, 0.728 for the second.

Compared with U7A U32G U35A, U7A G44C A45U is higher in yeast fitness: at most 0.5 for the first, 0.503 for the second.

U7C C62U A65U showed a yeast fitness of 0.542.
